In ChEMBL document CHEMBL4765376, “Discovery of an Orally Available Diazabicyclooctane Inhibitor (ETX0282) of Class A, C, and D Serine β-Lactamases” (J Med Chem, 2020):
≈ marks a conversion by molar mass, not a printed value. Calls of active or inactive are those of the source. No cut-off for these calls is given here.

Tests used:
[1] = Inhibition of beta lactamase TEM-1 in Escherichia coli assessed as decrease in enzyme activity using nitrocefin as chromogenic substrate incubated for 10 mins by […] plate reader analysis
[2] = Inhibition of beta lactamase TEM-1 in Escherichia coli assessed as decrease in enzyme activity using nitrocefin as chromogenic substrate incubated for 60 mins by […] plate reader analysis
[3] = Inhibition of beta lactamase AmpC in Pseudomonas aeruginosa assessed as decrease in enzyme activity using nitrocefin as chromogenic substrate incubated for 10 mins by […] plate reader analysis
[4] = Inhibition of beta lactamase AmpC in Pseudomonas aeruginosa assessed as decrease in enzyme activity using nitrocefin as chromogenic substrate incubated for 60 mins by […] plate reader analysis
[5] = Inhibition of beta lactamase OXA-48 in Klebsiella pneumoniae assessed as decrease in enzyme activity using nitrocefin as chromogenic substrate incubated for 10 mins by […] plate reader analysis
[6] = tested on: Escherichia coli; experiment: Antibacterial activity against Escherichia coli ARC3627 assessed as reduction in bacterial growth by CLSI based broth dilution method; format: functional
In short: (§1)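 Broth microdilution in CAMHB following CLSI.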

[7] = tested on: Klebsiella pneumoniae; experiment: Antibacterial activity against Klebsiella pneumoniae ARC561 assessed as reduction in bacterial growth by CLSI based broth dilution method; format: functional; in short: as §1
[8] = tested on: Escherichia coli; experiment: Inhibition of beta-lactamase activity in Escherichia coli ARC3627 assessed as MIC for cefpodoxime antibacterial activity at 4 ug/ml by CLSI based broth dilution method (Rvb >64 ug/ml); conditions: dose 4.0 µg/ml
[9] = tested on: Klebsiella pneumoniae; experiment: Inhibition of beta-lactamase activity in Klebsiella pneumoniae ARC561 assessed as MIC for cefpodoxime antibacterial activity at 4 ug/ml by CLSI based broth dilution method (reference value: 32 ug/ml); conditions: dose 4.0 µg/ml
[10] = Inhibition of beta lactamase OXA-48 in Klebsiella pneumoniae assessed as decrease in enzyme activity using nitrocefin as chromogenic substrate incubated for 60 mins by absorbance plate reader analysis
[11] = Stability of compound in phosphate buffer assessed as half-life at pH 7.4; format: physicochemical
In short: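 Compound at 10 μM in potassium phosphate buffer pH 7.4 at 37 °C without S9. Sampled at 0 to 60 min and measured by LC/MS/MS. Half-life from the first-order log-linear depletion slope.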

[12] = Metabolic stability in rat intestinal S9 fraction assessed as half-life at 10 uM up to 60 mins by LC/MS/MS analysis; format: ADME, subcellular, Intestine
In short: (§2)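 S9 fraction at 0.8 mg/mL protein in 100 mM potassium phosphate pH 7.4, preincubated 5 min at 37 °C, then compound added at 10 μM final. Aliquots taken at 0, 2, 5, 10, 20, 40 and 60 min, quenched in acetonitrile with internal standard, and prodrug measured by LC/MS/MS. First-order half-life taken from the log-linear depletion slope.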

[13] = Metabolic stability in rat liver S9 fraction assessed as half-life at 10 uM up to 60 mins by LC/MS/MS analysis; format: ADME, subcellular; in short: as §2
[14] = Metabolic stability in human intestinal S9 fraction assessed as half-life at 10 uM up to 60 mins by LC/MS/MS analysis; format: ADME, subcellular, Intestine; in short: as §2
[15] = Metabolic stability in human liver S9 fraction assessed as half-life at 10 uM up to 60 mins by LC/MS/MS analysis; format: ADME, subcellular; in short: as §2
[16] = Oral bioavailability in Sprague-Dawley rat at 10 mg/kg by LC/MS/MS analysis; format: ADME, organism-based; conditions: in vivo
In short: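 Jugular vein-cannulated male Sprague Dawley rats (180–200 g, n = 3/route). Intravenous arm: active acid at 10 mg/kg in 0.9% saline, plasma sampled 0.08–8 h. Oral arm: prodrug at a dose equivalent to 10 mg/kg acid in 25:75 PEG 400/WFI, plasma sampled 0.25–24 h. Levels by LC/MS/MS; F = (AUCpo/AUCiv) × 100.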

[17] = tested on: Klebsiella pneumoniae; experiment: Antibacterial activity against Klebsiella pneumoniae ARC 6082 drug resistant clinical isolates assessed as reduction in bacterial growth by CLSI based broth dilution method; format: functional
In short: (§3)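 Broth microdilution per CLSI in cation-adjusted Mueller–Hinton broth against drug-resistant clinical isolates; MIC read as the lowest concentration preventing bacterial growth.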

[18] = tested on: Klebsiella pneumoniae; experiment: Antibacterial activity against Klebsiella pneumoniae ARC 6088 carbapenem-resistant clinical isolates assessed as reduction in bacterial growth by CLSI based broth dilution method; format: functional; in short: as §3
[19] = tested on: Klebsiella pneumoniae; experiment: Antibacterial activity against Klebsiella pneumoniae ARC 6098 drug resistant clinical isolates assessed as reduction in bacterial growth by CLSI based broth dilution method; format: functional; in short: as §3
[20] = tested on: Klebsiella pneumoniae; experiment: Antibacterial activity against Klebsiella pneumoniae ARC 6107 carbapenem resistant clinical isolates assessed as reduction in bacterial growth by CLSI based broth dilution method; format: functional; in short: as §3
[21] = tested on: Klebsiella oxytoca; experiment: Antibacterial activity against Klebsiella oxytoca ARC 5389 carbapenem resistant clinical isolates assessed as reduction in bacterial growth by CLSI based broth dilution method; format: functional; in short: as §3
[22] = tested on: Citrobacter freundii; experiment: Antibacterial activity against Citrobacter freundii ARC 3518 carbapenem resistant clinical isolates assessed as reduction in bacterial growth by CLSI based broth dilution method; format: functional; in short: as §3
[23] = tested on: Enterobacter cloacae; experiment: Antibacterial activity against Enterobacter cloacae ARC 6049 drug resistant clinical isolates assessed as reduction in bacterial growth by CLSI based broth dilution method; format: functional; in short: as §3
[24] = tested on: Enterobacter cloacae; experiment: Antibacterial activity against Enterobacter cloacae ARC 6055 drug resistant clinical isolates assessed as reduction in bacterial growth by CLSI based broth dilution method; format: functional; in short: as §3
[25] = tested on: Escherichia coli; experiment: In vivo antibacterial activity against multidrug-resistant Escherichia coli ARC 2687 infected in CD-1 mouse model of neutropenic thigh infection assessed as colony forming unit at 50 mg/kg, po administered at 6 hrs interval; format: functional, organism-based
In short: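 Female CD-1 mice (20–22 g, 3/arm) made neutropenic with ip cyclophosphamide, 150 mg/kg on day −4 and 100 mg/kg on day −1. Each thigh received an im inoculum of 5.5 × 10^6–1.6 × 10^7 CFU from saline suspension (OD625 0.1, diluted). Dosing began 2 h post-infection, q6h. Oral agents were given in 0.5% HPMC/0.1% Tween 80; meropenem was given sc in water. Thighs were taken at 24 h, homogenized and plated on TSA (35 °C overnight) for CFU counts.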

Compound	IC50 [1] [nM]	IC50 [2] [nM]	IC50 [3] [nM]	IC50 [4] [nM]	IC50 [5] [nM]	MIC [6]	MIC [7]	MIC [8]	MIC [9]	IC50 [10] [nM]	also measured
CC1=C[C@@H]2CN(C(=O)N2O[C@@H](F)C(=O)O)[C@@H]1C(N)=O	13	19	180	71	63	8 µg/mL (≈ 29.3 µM)	> 32 µg/mL	1 µg/mL (≈ 3.66 µM)	2 µg/mL (≈ 7.32 µM)	15	–
CC1=C[C@@H]2CN(C(=O)N2OC(C)(F)C(=O)O)[C@@H]1C(N)=O (some centres not stated)	680	230	1400	400	89000	> 32 µg/mL	> 32 µg/mL	2 µg/mL (≈ 6.96 µM)	2 µg/mL (≈ 6.96 µM)	22000	–
CCOC(=O)[C@H](F)ON1C(=O)N2C[C@H]1C=C(C)[C@H]2C(=O)NCCS(N)(=O)=O	–	–	–	–	–	–	–	–	–	–	half-life [11]: 26 min; half-life at 10 µM [12]: 20 min; half-life at 10 µM [13]: 10 min; half-life at 10 µM [14]: 22 min; half-life at 10 µM [15]: 9.9 min; bioavailability [16]: 4%
CC1=C[C@@H]2CN(C(=O)N2OS(=O)(=O)O)[C@@H]1C(N)=O	–	–	8	5.8	24	0.25 µg/mL (≈ 0.902 µM)	8 µg/mL (≈ 28.9 µM)	< 0.06 µg/mL	< 0.06 µg/mL	5	–
CC1=C[C@@H]2CN(C(=O)N2OC(F)(F)C(=O)O)[C@@H]1C(N)=O	1.2	1.5	50	12	75	inactive	inactive	inactive	inactive	14	–
CCOC(=O)[C@H](F)ON1C(=O)N2C[C@H]1C(C)=C[C@H]2C(N)=O (racemic)	–	–	–	–	–	–	–	–	–	–	bioavailability [16]: 71%
CC1=C[C@@H]2CN(C(=O)N2O[C@@H](F)C(=O)O)[C@@H]1c1nnc(C(N)=O)o1	17	24	360	180	26	16 µg/mL (≈ 46.9 µM)	> 32 µg/mL	2 µg/mL (≈ 5.86 µM)	2 µg/mL (≈ 5.86 µM)	7.3	–
CC1=C[C@@H](C(N)=O)N2C[C@@H]1N(O[C@H](F)C(=O)O)C2=O	2.3	3.2	450	140	370	–	–	< 0.06 µg/mL	0.25 µg/mL (≈ 0.915 µM)	70	–
CC1=C[C@@H]2CN(C(=O)N2O[C@H](F)C(=O)OC(C)C)[C@@H]1C(N)=O	–	–	–	–	–	–	–	–	–	–	bioavailability [16]: 38%
CC1=C[C@@H](C(N)=O)N2C[C@@H]1N(OCC(=O)O)C2=O	340	150	14000	4600	66	2 µg/mL (≈ 7.84 µM)	32 µg/mL (≈ 125 µM)	< 0.06 µg/mL	0.125 µg/mL (≈ 0.49 µM)	530	–
NC(=O)[C@@H]1CC[C@@H]2CN1C(=O)N2OS(=O)(=O)O [AVIBACTAM]	–	–	–	–	–	32 µg/mL (≈ 121 µM)	> 32 µg/mL	0.5 µg/mL (≈ 1.89 µM)	1 µg/mL (≈ 3.77 µM)	–	–
COCC1=C(C(=O)O)N2C(=O)[C@@H](NC(=O)/C(=N\OC)c3csc(N)n3)[C@H]2SC1 [CEFPODOXIME]	–	–	–	–	–	> 64 µg/mL	32 µg/mL (≈ 74.9 µM)	–	–	–	MIC [17]: > 64 µg/mL; MIC [18]: > 64 µg/mL; MIC [19]: > 64 µg/mL; MIC [20]: > 64 µg/mL; MIC [21]: > 64 µg/mL; MIC [22]: > 64 µg/mL; MIC [23]: > 64 µg/mL; MIC [24]: > 64 µg/mL; Activity [25]: inactive
CCOC(=O)[C@@H](F)ON1C(=O)N2C[C@H]1C(C)=C[C@H]2C(N)=O	–	–	–	–	–	–	–	–	–	–	bioavailability [16]: 75%
CC1=C[C@@H]2CN(C(=O)N2O[C@@H](F)C(=O)O)[C@@H]1C(=O)NCCNS(N)(=O)=O	55	83	53	14	2000	2 µg/mL (≈ 5.06 µM)	> 32 µg/mL	< 0.06 µg/mL	0.125 µg/mL (≈ 0.316 µM)	420	–
CC1=C[C@@H]2CN(C(=O)N2OCC(=O)O)[C@@H]1C(N)=O	1500	430	4100	1200	150	32 µg/mL (≈ 125 µM)	> 32 µg/mL	4 µg/mL (≈ 15.7 µM)	2 µg/mL (≈ 7.84 µM)	51	–
NC(=O)[C@@H]1C(C2CC2)=C[C@@H]2CN1C(=O)N2OC(F)C(=O)O (single isomer, unassigned)	18	24	290	95	17	32 µg/mL (≈ 107 µM)	> 32 µg/mL	2 µg/mL (≈ 6.68 µM)	2 µg/mL (≈ 6.68 µM)	5.2	–
CC1=C[C@@H](C(N)=O)N2C[C@@H]1N(O[C@@H](F)C(=O)O)C2=O (racemic)	20	26	1300	300	67	–	> 32 µg/mL	< 0.06 µg/mL	0.06 µg/mL (≈ 0.22 µM)	19	–
CC1=C[C@@H]2CN(C(=O)N2O[C@H](F)C(=O)OC(C)OC(=O)OC(C)C)[C@@H]1C(N)=O (some centres not stated)	–	–	–	–	–	–	–	–	–	–	bioavailability [16]: 11%
CC1=C[C@@H]2CN(C(=O)N2O[C@@H](F)C(=O)O)[C@@H]1C(=O)NC1COC1	440	660	260	54	55	16 µg/mL (≈ 48.6 µM)	> 32 µg/mL	> 32 µg/mL	4 µg/mL (≈ 12.1 µM)	12	–
CC1=C[C@@H](C(N)=O)N2C[C@@H]1N(O[C@@H](F)C(=O)OC(C)C)C2=O	–	–	–	–	–	–	–	–	–	–	bioavailability [16]: 84%
CCOC(=O)[C@@H](F)ON1C(=O)N2C[C@H]1C=C(C)[C@H]2C(N)=O	–	–	–	–	–	–	–	–	–	–	bioavailability [16]: 45%
CC1=C[C@@H]2CN(C(=O)N2O[C@@H](F)C(=O)O)[C@@H]1C(=O)NCCS(N)(=O)=O	48	57	22	4.1	2200	4 µg/mL (≈ 10.5 µM)	> 32 µg/mL	< 0.06 µg/mL	1 µg/mL (≈ 2.63 µM)	410	–
CC1=C[C@@H]2CN(C(=O)N2O[C@H](F)C(=O)O)[C@@H]1C(N)=O	0.73	1.4	41	11	71	2 µg/mL (≈ 7.32 µM)	32 µg/mL (≈ 117 µM)	0.06 µg/mL (≈ 0.22 µM)	0.25 µg/mL (≈ 0.915 µM)	15	–
CC1=C[C@@H]2CN(C(=O)N2O[C@@H](F)C(=O)O)[C@@H]1C(=O)NOCC1CC1	18	26	700	130	400	> 32 µg/mL	> 32 µg/mL	16 µg/mL (≈ 46.6 µM)	4 µg/mL (≈ 11.7 µM)	87	–
